Here are results for 7 compounds from article PMC7475184 (Heliyon, 2020).

In brackets after ≈: the same amount, converted by molar mass.

For orientation: MIC means the smallest concentration in the dilution series that meets the test's criterion for growth inhibition. Broadly, the IC50 is the concentration that inhibits the measured activity by half.

The subject of assay [1] is carbapenems-resistant Klebsiella pneumoniae (OXA-48 positive). As to the kind of experiment: Antibacterial activity, microdilution method. It is filed as cell-based. Conditions: for MIC, KPRO: MDR clinical isolate, microdilution; for MIC: Klebsiella pneumoniae, read-out: MIC, KPRO. The gist of the method:
(§1)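 Drug-resistant clinical isolates from a university hospital, tested by broth microdilution in Mueller Hinton medium. Test compounds at 200, 100, 50, 25, 12.5, 6.25 and 3.12 μg/mL. Levofloxacin positive control at the same concentrations; DMSO (6%–0.09%, v/v) negative control. MIC taken as the lowest concentration inhibiting bacterial growth. Three repeat experiments.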

For assay [2], the system named is Linezolid-resistant Staphylococcus epidermidis (14–583). Description: Antibacterial activity, microdilution method. It is filed as cell-based. Conditions: for MIC, LRSE: MDR clinical isolate, microdilution; for MIC: Staphylococcus epidermidis, read-out: MIC, LRSE. A digest of the protocol: as §1
For assay [3], the system named is Escherichia coli producing extended-spectrum beta-lactamase (14–2081). As to the kind of experiment: Antibacterial activity, microdilution method. It is filed as cell-based. To be noted: for MIC, ECPB: MDR clinical isolate, microdilution; for MIC: Escherichia coli, read-out: MIC, ECPB. A digest of the protocol: as §1
A general note: In broth dilution the organism is exposed to a series of concentrations in liquid medium.

In assay [4] the test system is Carbapenems-resistant Acinetobacter baumannii (12–666). Description: Antibacterial activity, microdilution method. The format is cell-based. To be noted: for MIC, CRAB: MDR clinical isolate, microdilution; for MIC: Acinetobacter baumannii, read-out: MIC, CRAB. The gist of the method:
as §1

The test system of assay [5] is HepG2 (hepatocellular) cells. As to the kind of experiment: Cytotoxic activity, Cell Titer 96 proliferation kit. The format is cell-based, human. To be noted: for IC50, HepG2: HepG2 cells; for IC50: Homo sapiens, HepG2, read-out: IC50, HepG2. The gist of the method: (§2)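 Cells grown in DMEM with 10% fetal bovine serum and 2 mM glutamine at 37 °C under 5% CO2. Test compounds at 100, 10, 1, 0.1 and 0.01 μg/mL for a dose-response curve. Viability read with a Cell Titer 96 aqueous kit by absorbance at 450 nm. Paclitaxel reference. Triplicates in three independent experiments; IC50 by regression analysis.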

The test system of another assay is A549 (lung) cells. The assay is described as above. It is filed as cell-based, human. Conditions: for IC50, A549: A549 cells; for IC50: Homo sapiens, A549, read-out: IC50, A549. The gist of the method:
as §2

The test system of assay [6] is Klebsiella pneumoniae producer of ESBL (14–2081). As to the kind of experiment: Antibacterial activity, microdilution method. Conditions: for MIC, KPPB: MDR clinical isolate, microdilution; for MIC: Klebsiella pneumoniae, read-out: MIC, KPPB. It is filed as cell-based. The gist of the method:
as §1

In the next assay the test system is HeLa (cervical) cells. Description: Cytotoxic activity, Cell Titer 96 proliferation kit. The format is cell-based, human. To be noted: for IC50, Hela: HeLa cells; for IC50: Homo sapiens, HeLa, read-out: IC50, Hela. A digest of the protocol:
as §2

In assay [7] the test system is immortalized human hepatocytes (IHH). The format is cell-based. To be noted: for IC50, IHH: non-cancerous control cells IHH; for IC50: Homo sapiens, Hepatocyte, read-out: IC50, IHH. A digest of the protocol:
as §2

Assay [8] has as its system Methicillin-Resistant Staphylococcus aureus (14–2095). As to the kind of experiment: Antibacterial activity, microdilution method. It is filed as cell-based. To be noted: for MIC, MRSA: MDR clinical isolate, microdilution; for MIC: Staphylococcus aureus, MRSA, read-out: MIC, MRSA. The gist of the method: as §1
For assay [9], the system named is Hep3B (hepatocellular) cells. As to the kind of experiment: Cytotoxic activity, Cell Titer 96 proliferation kit. The format is cell-based, human. To be noted: for IC50, Hep3B: Hep3B cells; for IC50: Homo sapiens, Hep3B, read-out: IC50, Hep3B. The gist of the method: as §2
Assay [10] deals with Vancomycin-resistant Enterococcus faecium (10–984). Description: Antibacterial activity, microdilution method. To be noted: for MIC, VREF: MDR clinical isolate, microdilution; for MIC: Enterococcus faecium, read-out: MIC, VREF. It is filed as cell-based. The gist of the method: as §1
Assay [11] has as its system P. aeruginosa resistant to carbapenems (13–1391). Description: Antibacterial activity, microdilution method. It is filed as cell-based, Pseudomonas aeruginosa. Conditions: for MIC, PARC: MDR clinical isolate, microdilution; for MIC: Pseudomonas aeruginosa, read-out: MIC, PARC. The gist of the method: as §1
The test system of assay [12] is carbapenems-resistant Klebsiella pneumoniae NDM-1+ (14–3335). Description: Antibacterial activity, microdilution method. It is filed as cell-based. To be noted: for MIC, KPNDM-1+: MDR clinical isolate, microdilution; for MIC: Klebsiella pneumoniae, read-out: MIC, KPNDM-1+. A digest of the protocol: as §1
The next assay has as its system PC3 (prostate) cells. As to the kind of experiment: Cytotoxic activity, Cell Titer 96 proliferation kit. The format is cell-based, human. Conditions: for IC50, PC3: PC3 cells; for IC50: Homo sapiens, PC-3, read-out: IC50, PC3. A digest of the protocol:
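PC3 cells kept in RPMI-1640 at 37 °C under 5% CO2. Dose-response over 100, 10, 1, 0.1 and 0.01 μg/mL test compound. Viability measured with a Cell Titer 96 aqueous kit by absorbance at 450 nm. Paclitaxel reference. Triplicates in three independent experiments; IC50 derived by regression analysis.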

Assay [13] has as its system hepatocellular carcinoma lines. Description: Selectivity Index on hepatocellular carcinoma lines versus IHH. It is filed as cell-based, human. Conditions: HepG2 and Hep3B versus IHH.
A further assay concerns P. aeruginosa. To be noted: Vernonia auriculifera screening; ref Kiplimo et al., 2011; cited from earlier work.
The next assay relates to MCF7 (breast) cells. As to the kind of experiment: Cytotoxic activity, Cell Titer 96 proliferation kit. It is filed as cell-based, human. The gist of the method:
as §2

Regarding `CC[C@H](CC[C@@H](C)[C@H]1CC[C@H]2[C@@H]3CC=C4C[C@@H](O[C@@H]5O[C@H](COC(C)=O)[C@@H](OC(C)=O)[C@H](OC(C)=O)[C@H]5OC(C)=O)CC[C@]4(C)[C@H]3CC[C@]12C)C(C)C` [3Ac, β-sitosteryl β-D-tetraacetyl glucopyranoside], the “MIC, KPRO” value in [1] amounted to 200 µg/mL (≈ 268 µM). In addition, the “MIC, LRSE” value in assay [2] is above 200 µg/mL. The “MIC, ECPB” value in assay [3] was above 200 µg/mL. For the same compound, the “MIC, CRAB” value in [4] was 200 µg/mL (≈ 268 µM). For the same compound, the “IC50, HepG2” value in assay [5] amounted to 50 ± 3 µg/mL (≈ 67.1 µM). Besides, the “IC50, A549” value with A549 (lung) cells came to 87 ± 8 µg/mL (≈ 117 µM). Also, the “MIC, KPPB” value in [6] was above 200 µg/mL. Besides, in the assay on HeLa (cervical) cells, the “IC50, Hela” value stood at 63 ± 7 µg/mL (≈ 84.6 µM). Further, in [7], the “IC50, IHH” value turned out to be 78 ± 7 µg/mL (≈ 105 µM). In assay [8], the “MIC, MRSA” value is above 200 µg/mL. In addition, in [9], the “IC50, Hep3B” value came to 49 ± 4 µg/mL (≈ 65.8 µM). The “MIC, VREF” value in assay [10] was determined as 200 µg/mL (≈ 268 µM). The “MIC, PARC” value in assay [11] stood at 200 µg/mL (≈ 268 µM). For the same compound, the “MIC, KPNDM-1+” value in [12] is above 200 µg/mL. In addition, the “IC50, PC3” value in the assay on PC3 (prostate) cells was 43 ± 4 µg/mL (≈ 57.7 µM).

On to `C[C@H]1COc2c(N3CCN(C)CC3)c(F)cc3c(=O)c(C(=O)O)cn1c23` [levofloxacin, reference compound], for which the MIC is above 50 µg/mL in assay [1]; 6.25 µg/mL (≈ 17.3 µM) in [2]; 12.5 µg/mL (≈ 34.6 µM) in assay [3]; 12.5 µg/mL (≈ 34.6 µM) in assay [4]; above 50 µg/mL in [6]; 12.5 µg/mL (≈ 34.6 µM) in [8]. For the same compound, the results for the minimal inhibitory concentration (MIC) in assay [10], in assay [11] and in assay [12] were 12.5 µg/mL (≈ 34.6 µM), 12.5 µg/mL (≈ 34.6 µM) and above 50 µg/mL, respectively.

Turning to `CCCCCCCCCCCCCCCCCCCCCCCC(=O)OCC(O)CO` (stereo not drawn) [compound 2, 2,3-dihydroxypropyl tetracosanoate], the MIC in [1] is 200 µg/mL (≈ 452 µM); in assay [2] it was 200 µg/mL (≈ 452 µM); in assay [3], above 200 µg/mL; in [4], 200 µg/mL (≈ 452 µM); in [6] it was above 200 µg/mL; in assay [8], above 200 µg/mL. Besides, the MIC in [10], in assay [11] and in assay [12] was 200 µg/mL (≈ 452 µM) throughout. The half-maximal inhibitory concentration (IC50) in [5] was 75 ± 6 µg/mL (≈ 169 µM); with A549 (lung) cells, above 100 µg/mL; in the assay on HeLa (cervical) cells, 82 ± 8 µg/mL (≈ 185 µM); in assay [7], 100 µg/mL (≈ 226 µM); in assay [9], 73 ± 7 µg/mL (≈ 165 µM); with PC3 (prostate) cells it was 75 ± 5 µg/mL (≈ 169 µM). The “Selectivity Index (SI) on hepatocellular carcinoma lines” value in [13] is “greater than 1”.

For `C[C@H]1[C@H](C)CC[C@]2(C)CC[C@]3(C)C(=CC[C@@H]4[C@@]5(C)CC[C@H](O)C(C)(C)[C@@H]5CC[C@]43C)[C@H]12` [α-amyrin], the “MIC, P. aeruginosa” value with P. aeruginosa was 1000 µg/mL (≈ 2340 µM).

For `CC(=O)OC[C@H]1O[C@@H](O[C@H]2CC[C@]3(C)[C@H]4CC=C5[C@@H]6[C@@H](C)[C@H](C)CC[C@]6(C)CC[C@@]5(C)[C@]4(C)CC[C@H]3C2(C)C)[C@H](OC(C)=O)[C@@H](OC(C)=O)[C@@H]1OC(C)=O` [4Ac, α-amyrin tetraacetyl 3-O-β-D-glucopyranoside], the “IC50, MCF7” value in the assay on MCF7 (breast) cells is above 100 µg/mL. In assay [5], the “IC50, HepG2” value was above 100 µg/mL. Moreover, the “IC50, A549” value with A549 (lung) cells is above 100 µg/mL. Moreover, the “IC50, Hela” value with HeLa (cervical) cells is above 100 µg/mL. The “IC50, IHH” value in [7] was above 100 µg/mL. Moreover, in assay [9], the “IC50, Hep3B” value is above 100 µg/mL. Moreover, in the assay on PC3 (prostate) cells, the “IC50, PC3” value is above 100 µg/mL.

Turning to `CCCCCCCCCCCCCCCCCCCCCCCC(=O)OCC(COC(C)=O)OC(C)=O` (stereo not drawn) [2Ac, 3-(tetracosanoyloxy) propane-1,2-diyl diacetate], in assay [1], the “MIC, KPRO” value was above 200 µg/mL. Also, the “MIC, LRSE” value in assay [2] came out at 200 µg/mL. In addition, the “MIC, ECPB” value in [3] is above 200 µg/mL. In addition, the “MIC, CRAB” value in [4] worked out at 100 µg/mL. Moreover, in assay [6], the “MIC, KPPB” value was above 200 µg/mL. In addition, in assay [8], the “MIC, MRSA” value was above 200 µg/mL. For the same compound, the “MIC, VREF” value in [10] was 200 µg/mL. In addition, in assay [11], the “MIC, PARC” value is 200 µg/mL. Moreover, the “MIC, KPNDM-1+” value in assay [12] is 200 µg/mL.

Turning to `CC(=O)O[C@H]1C(=O)[C@@]2(C)[C@H]([C@H](OC(=O)c3ccccc3)[C@]3(O)C[C@H](OC(=O)[C@H](O)[C@@H](NC(=O)c4ccccc4)c4ccccc4)C(C)=C1C3(C)C)[C@]1(OC(C)=O)CO[C@@H]1C[C@@H]2O` [Paclitaxel, reference compound], the IC50 in [5] worked out at 0.064 µg/mL (≈ 0.0749 µM); in the assay on A549 (lung) cells, 0.00512 µg/mL (≈ 0.006 µM); in the assay with HeLa (cervical) cells, 0.00478 µg/mL (≈ 0.0056 µM); in assay [7], 0.0794 µg/mL (≈ 0.093 µM); in [9] it was 0.033 µg/mL (≈ 0.0386 µM); with PC3 (prostate) cells, 0.0102 µg/mL (≈ 0.0119 µM).
